Measurements: ChEMBL document CHEMBL1142724 (J Med Chem, 2005)
Where “and” joins values, the source holds several entries; their conditions need not be identical. Equal values may be shown once.

How the values were obtained:
[1] = molecular target: T1, Transient receptor potential cation channel subfamily V member 1 (Rattus norvegicus, UniProt O35433); assay: Effective concentration against rat transient receptor potential vanilloid 1 receptor (n=2)
Outline: (§1)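 HEK293 cells stably expressing human or rat TRPV1 were loaded with 4 µM Fluo-3/AM for 60 min at room temperature. Cells were held in HEPES buffer, pH 7.45, with 2 mM CaCl2. Capsaicin-like Ca2+ flux was read on FLIPR with compounds up to 30 µM. Counts were basal-subtracted. Values came from a four-parameter Hill fit, as mean ± SEM.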

[2] = molecular target: T2, Transient receptor potential cation channel subfamily V member 1 (Homo sapiens, UniProt Q8NER1); assay: Effective concentration against human transient receptor potential vanilloid 1 receptor (n=2); outline: as §1
T2 sequence (Q8NER1 whole entry): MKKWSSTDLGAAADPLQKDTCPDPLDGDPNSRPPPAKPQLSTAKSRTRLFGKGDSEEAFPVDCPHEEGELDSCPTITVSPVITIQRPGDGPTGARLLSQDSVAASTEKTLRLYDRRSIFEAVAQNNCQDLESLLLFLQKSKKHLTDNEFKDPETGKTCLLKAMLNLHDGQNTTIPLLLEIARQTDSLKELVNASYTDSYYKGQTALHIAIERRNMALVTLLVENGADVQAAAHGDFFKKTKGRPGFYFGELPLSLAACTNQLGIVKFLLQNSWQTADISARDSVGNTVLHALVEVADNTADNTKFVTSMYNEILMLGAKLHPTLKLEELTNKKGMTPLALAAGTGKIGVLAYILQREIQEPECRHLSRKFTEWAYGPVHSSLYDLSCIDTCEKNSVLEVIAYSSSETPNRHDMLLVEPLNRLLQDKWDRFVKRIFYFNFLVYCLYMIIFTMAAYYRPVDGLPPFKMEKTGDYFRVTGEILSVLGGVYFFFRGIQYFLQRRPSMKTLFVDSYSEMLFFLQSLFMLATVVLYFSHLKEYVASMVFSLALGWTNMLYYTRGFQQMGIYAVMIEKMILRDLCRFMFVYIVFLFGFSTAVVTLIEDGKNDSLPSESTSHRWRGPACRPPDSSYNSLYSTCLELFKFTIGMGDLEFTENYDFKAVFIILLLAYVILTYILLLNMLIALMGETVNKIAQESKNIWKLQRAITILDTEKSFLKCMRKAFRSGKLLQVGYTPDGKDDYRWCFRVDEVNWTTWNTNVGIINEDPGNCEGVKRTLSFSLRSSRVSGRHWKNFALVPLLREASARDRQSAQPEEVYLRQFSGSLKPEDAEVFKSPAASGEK

[3] = molecular target: Transient receptor potential cation channel subfamily V member 1 (Rattus norvegicus) (UniProt O35433); assay: Percentage efficacy against rat transient receptor potential vanilloid 1 receptor (n=3)
Transient receptor potential cation channel subfamily V member 1 (Rattus norvegicus), sequence (O35433 whole entry): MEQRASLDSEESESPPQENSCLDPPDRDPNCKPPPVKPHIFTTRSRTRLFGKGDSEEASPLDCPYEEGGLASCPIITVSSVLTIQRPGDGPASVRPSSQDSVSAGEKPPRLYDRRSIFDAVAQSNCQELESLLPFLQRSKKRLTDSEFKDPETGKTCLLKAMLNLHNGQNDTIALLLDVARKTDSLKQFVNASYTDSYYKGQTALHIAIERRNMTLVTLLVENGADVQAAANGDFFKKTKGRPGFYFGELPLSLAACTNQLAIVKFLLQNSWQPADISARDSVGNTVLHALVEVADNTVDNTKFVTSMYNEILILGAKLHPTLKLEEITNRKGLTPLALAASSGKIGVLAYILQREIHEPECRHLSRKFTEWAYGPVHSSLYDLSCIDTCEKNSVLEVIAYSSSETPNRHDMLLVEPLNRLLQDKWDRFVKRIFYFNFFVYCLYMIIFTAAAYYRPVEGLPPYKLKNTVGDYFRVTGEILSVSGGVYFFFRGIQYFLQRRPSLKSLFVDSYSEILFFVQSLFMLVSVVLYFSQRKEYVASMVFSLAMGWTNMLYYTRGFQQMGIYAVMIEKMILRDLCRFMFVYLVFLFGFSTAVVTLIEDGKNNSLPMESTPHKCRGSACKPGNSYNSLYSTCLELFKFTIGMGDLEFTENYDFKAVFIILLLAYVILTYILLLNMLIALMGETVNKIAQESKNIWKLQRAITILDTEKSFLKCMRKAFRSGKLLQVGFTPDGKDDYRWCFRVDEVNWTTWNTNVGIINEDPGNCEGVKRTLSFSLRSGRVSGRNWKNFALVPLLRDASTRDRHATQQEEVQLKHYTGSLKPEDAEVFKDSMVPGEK
Outline: (§2)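 FLIPR Ca2+ flux in HEK293 cells stably expressing human TRPV1 or rat TRPV1, grown in DMEM with 10% FBS. Cells were seeded, incubated overnight, then loaded with 4 µM Fluo-3/AM and 0.01% Pluronic-F127 for 60 min at room temperature. Assay buffer was HEPES-buffered saline with 2 mM CaCl2, pH 7.45. Intracellular Ca2+ was read during compound exposure, 0.3 nM–30 µM in half-log steps. Signal was basal-subtracted, taking the smaller of the peak and end-of-incubation values.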

[4] = molecular target: T2, Transient receptor potential cation channel subfamily V member 1; assay: Percentage efficacy against human transient receptor potential vanilloid 1 receptor (n=2); outline: as §2
[5] = molecular target: T2, Transient receptor potential cation channel subfamily V member 1; assay: Inhibition of human transient receptor potential vanilloid 1 receptor (n=2)
Outline: (§3)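 FLIPR Ca2+ influx in Fluo-3-loaded HEK293 cells stably expressing human or rat TRPV1. Compound was added at 0.3 nM–30 µM final, in half-log steps, for 3 min before capsaicin. Capsaicin was 15 nM final for human; for rat it was 15 nM, or 100 nM in later runs. Signal was the smaller of peak and end fluorescence after basal subtraction. IC50 came from a four-parameter logistic fit.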

[6] = molecular target: T1, Transient receptor potential cation channel subfamily V member 1; assay: Inhibition of rat transient receptor potential vanilloid 1 receptor (n=2)
Outline: (§4)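 FLIPR Ca2+ influx in Fluo-3-loaded HEK293 cells stably expressing human or rat TRPV1. Compound was added at 0.3 nM–30 µM final, in half-log steps, for 3 min before capsaicin. Signal was the smaller of peak and end fluorescence after basal subtraction. IC50 came from a four-parameter logistic fit.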

[7] = molecular target: T2, Transient receptor potential cation channel subfamily V member 1; assay: Inhibition of human transient receptor potential vanilloid 1 receptor (n=5); outline: as §3
[8] = molecular target: T2, Transient receptor potential cation channel subfamily V member 1; assay: In vitro inhibition of PMA-activated human TRPV1 receptor in [Ca2+] influx assay
Outline: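 Human TRPV1-HEK293 cells were loaded with Fluo-3 and preincubated with compound for 3 min. They were then stimulated with 300 nM PMA, and fluorescence was monitored for 5–10 min on FLIPR. IC50 came from a four-parameter logistic fit.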

[9] = molecular target: T1, Transient receptor potential cation channel subfamily V member 1; assay: In vitro inhibition of acid activated rat TRPV1 receptor in [Ca2+] influx assay
Outline: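 Rat TRPV1-HEK293 cells loaded with Fluo-3 were challenged for about 5 min with pH 5.8–6.0 solution to raise basal Ca2+.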

[10] = molecular target: T2, Transient receptor potential cation channel subfamily V member 1; assay: In vitro inhibition of anandamide activated human TRPV1 receptor in [Ca2+] influx assay
[11] = molecular target: T1, Transient receptor potential cation channel subfamily V member 1; assay: Inhibition of rat transient receptor potential vanilloid 1 receptor (n=4); outline: as §3
[12] = molecular target: T2, Transient receptor potential cation channel subfamily V member 1; assay: Inhibition of human transient receptor potential vanilloid 1 receptor (n=4); outline: as §4
[13] = molecular target: T2, Transient receptor potential cation channel subfamily V member 1; assay: Inhibition of human transient receptor potential vanilloid 1 receptor (n=6); outline: as §3
[14] = molecular target: T1, Transient receptor potential cation channel subfamily V member 1; assay: Inhibition of rat transient receptor potential vanilloid 1 receptor (n=3); outline: as §3
[15] = molecular target: T1, Transient receptor potential cation channel subfamily V member 1; assay: Effective concentration against rat transient receptor potential vanilloid 1 receptor (n=6); outline: as §1
[16] = molecular target: T2, Transient receptor potential cation channel subfamily V member 1; assay: Effective concentration against human transient receptor potential vanilloid 1 receptor (n=6); outline: as §1
[17] = molecular target: T2, Transient receptor potential cation channel subfamily V member 1; assay: Percentage efficacy against human transient receptor potential vanilloid 1 receptor (n=3); outline: as §2
[18] = molecular target: T2, Transient receptor potential cation channel subfamily V member 1; assay: Inhibition of human transient receptor potential vanilloid 1 receptor (n=3); outline: as §4
Rattus norvegicus = species on record: Rattus norvegicus; assay: Effective dose to produce maximal thermal desensitization in rat at 5 ug
[19] = molecular target: T1, Transient receptor potential cation channel subfamily V member 1; assay: Effective concentration against rat transient receptor potential vanilloid 1 receptor (n=3); outline: as §1
[20] = molecular target: T2, Transient receptor potential cation channel subfamily V member 1; assay: Effective concentration against human transient receptor potential vanilloid 1 receptor (n=3); outline: as §1
[21] = molecular target: T2, Transient receptor potential cation channel subfamily V member 1; assay: Effective concentration against human transient receptor potential vanilloid 1 receptor (n=6); Inactive; outline: as §1

T1 sequence (O35433 whole entry): as above

Cc1ccccc1C1CCN(C(=O)Nc2ccc(C(F)(F)F)cc2)CC1
EC50 [1]: 1720 nM
EC50 [2]: 1930 nM
Efficacy [3]: 86%
Efficacy [4]: 8%

O=C(Nc1ccc(C(F)(F)F)cc1)C1CCN(c2ncccc2C(F)(F)F)CC1
IC50 [5]: 965 nM
IC50 [6]: > 10000 nM

Oc1cc2c(cc1O)CN(C(=S)NCCc1ccc(Cl)cc1)CCC2 [CAPSAZEPINE]
IC50 [7]: 74 nM
IC50 [8]: 5 nM and 3 nM
IC50 [6]: 365 nM
IC50 [9]: 13 nM
IC50 [10]: 4 nM and 3 nM (2×)

CC1CN(c2ncccc2C(F)(F)F)CCN1C(=O)Nc1ccc(C(F)(F)F)cc1 (stereo not given)
IC50 [11]: 104 nM
IC50 [12]: 64 nM

O=C(Nc1ccc([N+](=O)[O-])cc1)N1CCN(c2ncccc2C(F)(F)F)CC1
IC50 [13]: 74 nM
IC50 [14]: 100 nM
IC50 [10]: 6 nM and 4 nM and 3 nM

O=C(Nc1ccc(C(F)(F)F)cc1)NC1CCN(c2ncccc2C(F)(F)F)CC1
IC50 [6]: 4360 nM

Cc1cccnc1C1CCN(C(=O)Nc2ccc(C(F)(F)F)cc2)CC1
IC50 [11]: 390 nM
EC50 [1]: 1960 nM
IC50 [12]: 2170 nM

O=C(Nc1ccc(Cl)cc1)N1CCN(c2ccncc2)CC1
EC50 [15]: 3600 nM
EC50 [16]: 7240 nM
Efficacy [3]: > 40%
Efficacy [17]: 100%

Cc1cccnc1N1CCN(C(=O)Nc2ccc(Cl)cc2)CC1
IC50 [14]: 409 nM
IC50 [12]: 113 nM

O=C(Nc1ccc(C(F)(F)F)cc1)N1CC2CC1CN2c1ncccc1C(F)(F)F (stereo not given)
IC50 [6]: > 10000 nM
IC50 [12]: > 10000 nM

Cc1cccnc1N1CCN(C(=O)Nc2ccc(C(F)(F)F)cc2)CC1
IC50 [18]: 290 nM
IC50 [14]: 194 nM

COc1cc(CNC(=O)CCCC/C=C/C(C)C)ccc1O [CAPSAICIN]
ED50 (Rattus norvegicus): 3 µg

O=C(Nc1ccc(C(F)(F)F)cc1)N1CCN(c2ccccn2)CC1
IC50 [14]: 863 nM

O=C(Nc1ccncc1)N1CCN(c2ncccc2C(F)(F)F)CC1
EC50 [19]: 1280 nM
EC50 [20]: 1160 nM
Efficacy [3]: 100%
Efficacy [17]: 120%

O=C(Nc1ccc(C(F)(F)F)cc1)NC1CCN(c2ncccc2C(F)(F)F)C1 (stereo not given)
IC50 [18]: > 10000 nM
IC50 [14]: 13100 nM
EC50 [21]: > 10000 nM

O=C(Nc1cccc2ncccc12)N1CCN(c2ncccc2C(F)(F)F)CC1
EC50 [15]: 8300 nM
EC50 [20]: 5260 nM
Efficacy [3]: 2%
Efficacy [17]: 36%

CC1CN(c2ncccc2C(F)(F)F)CC(C)N1C(=O)Nc1ccc(C(F)(F)F)cc1 (stereo not given)
IC50 [14]: 3720 nM
IC50 [12]: 2450 nM

O=C(Nc1cnc2ccccc2c1)N1CCN(c2ncccc2C(F)(F)F)CC1
IC50 [7]: 526 nM
IC50 [14]: 2300 nM

O=C(Nc1ccc(C(F)(F)F)cc1)N1CCCN(c2ncccc2C(F)(F)F)CC1
IC50 [18]: 538 nM
IC50 [6]: 1180 nM

O=C(Nc1ccc(C(F)(F)F)cc1)N1CCN(c2cccnc2)CC1
IC50 [18]: 5030 nM
EC50 [19]: 2670 nM
Efficacy [3]: 18%

O=C(Nc1cccc2cccnc12)N1CCN(c2ncccc2C(F)(F)F)CC1
IC50 [13]: 8130 nM
IC50 [14]: 14700 nM

O=C(Nc1cccc2cnccc12)N1CCN(c2ncccc2C(F)(F)F)CC1
IC50 [14]: > 10000 nM
EC50 [19]: 7290 nM
Efficacy [3]: 11%
IC50 [12]: 2280 nM

O=C(Nc1ccccn1)N1CCN(c2ncccc2C(F)(F)F)CC1
IC50 [5]: 12100 nM
IC50 [14]: > 10000 nM

O=C(Nc1ccc2ncccc2c1)N1CCN(c2ncccc2C(F)(F)F)CC1
IC50 [6]: 3980 nM
IC50 [12]: 908 nM

O=C(Nc1cc2ccccc2cn1)N1CCN(c2ncccc2C(F)(F)F)CC1
IC50 [18]: 367 nM
IC50 [6]: 1010 nM

O=C(Nc1ccc(C(F)(F)F)cc1)N1CCN(c2ncccc2C(F)(F)F)CC1
IC50 [11]: 90 nM
